In PMC11022931 (Blood, 2022):

Key:
human platelets [1] = assay: Multiple electrode aggregometry; assay type: cell-based; settings: MEA, human blood; for effect on platelet aggregation induced by human plaque homogenate: plaque 833 µg/mL, AMD3465 100 nM, i[VREY]4 5 µM
[2] = i[VREY]4 pharmacokinetics, plasma ELISA; assay type: in vivo, C57BL/6J mice; settings: C57BL/6J, mouse, ip, 75 ug
How it was run: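 Biotinylated test compound (75 µg) was injected i.p. into mice. Plasma levels of the biotinylated peptide were measured by ELISA at several time points after injection. Data are means ± SD.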

mouse platelets [3] = assay: i[VREY]4-biot binding to mouse platelets, flow cytometry; assay type: cell-based
15N-labeled CXCL12 = 15N-labeled CXCL12 (Homo sapiens, UniProt P48061); assay: 15N HSQC NMR titration of CXCL12 with i[VREY]4; assay type: binding; settings: 20 µM 15N-CXCL12, i[VREY]4 20, 40, 200 µM; 25 mM KPi pH 7.1; 25 °C
mouse platelets [4] = assay: MEA in mouse blood activated with collagen; assay type: cell-based; settings: 1 µg/mL collagen, 5 µM i[VREY]4, n = 6-8
How it was run: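 Blood came from mice with megakaryocyte-lineage Cxcl12 deletion (Pf4-Cre × Cxcl12 fl/fl, Apoe-/- background) or from Cxcl12 wt/wt controls. It was mixed with 1 µg/mL collagen with or without 5 µM test compound, and aggregation was measured by multiple electrode aggregometry (Multiplate), n=6-8 mice. Data are means ± SD.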

CXCR4 = CXCR4 internalization on human platelets, flow cytometry; assay type: cell-based; settings: CXCL12 0.1 µg/mL, i[VREY]4 5 µM
How it was run: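 Human blood diluted 1:1 with PBS and treated with recombinant CXCL12 (0.1 µg/mL), collagen (1 µg/mL) and test compound (5 µM). Platelet-surface CXCR4 was stained with anti-CXCR4 clone 12G5 and measured by flow cytometry. Data are means ± SD of independent experiments, analysed by one-way ANOVA with Tukey's multiple comparison test.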

[5] = target: CXCL12 on human platelets (Homo sapiens, UniProt P48061); assay: Detection of CXCL12 on human platelets with anti-CXCL12 antibodies; assay type: cell-based; settings: human blood, CXCL12 0.1 µg/mL or collagen 1 µg/mL
human platelets [6] = assay: i[VREY]4-biot binding and proximity ligation with CXCL12 on human platelets; assay type: cell-based; settings: flow cytometry, resting vs collagen-activated, n = 6
human platelets [7] = assay: Platelet activation by PAC-1 and P-selectin staining, flow cytometry; assay type: cell-based; settings: human blood, remibrutinib 0.1 µM 30 minutes at 37°C, CXCL12 0.1 μg/mL, CRP-XL 0.01 μg/mL, n = 6
CXCL12 = CXCL12 (Homo sapiens, UniProt P48061); settings: read-out: KD of CXCL12 binding to CCL5; cited from earlier work

c1ccc(CNCc2ccc(CN3CCCNCCNCCCNCC3)cc2)nc1 [AMD3465, reference compound]
effect on platelet aggregation induced by human plaque homogenate (human platelets [1]): reduced

CC[C@H](C)[C@H](NC(=O)[C@H](Cc1ccc(O)cc1)NC(=O)[C@H](CCC(=O)O)NC(=O)[C@H](CCCNC(=N)N)NC(=O)[C@@H](NC(=O)[C@H](Cc1c[nH]c2ccccc12)NC(=O)[C@H](CCCCN)NC(=O)[C@H](CCCCN)NC(=O)[C@H](CCC(=O)O)NC(=O)CNC(=O)CON=C(C)CCCC(=O)NCCCC[C@@H]1NC(=O)[C@H](CCC(=O)O)NC(=O)[C@H](CCCCNC(=O)CCCC(C)=NOCC(=O)NCC(=O)N[C@@H](CCC(=O)O)C(=O)N[C@@H](CCCCN)C(=O)N[C@@H](CCCCN)C(=O)N[C@@H](Cc2c[nH]c3ccccc23)C(=O)N[C@H](C(=O)N[C@@H](CCCNC(=N)N)C(=O)N[C@@H](CCC(=O)O)C(=O)N[C@@H](Cc2ccc(O)cc2)C(=O)N[C@H](C(=O)N[C@@H](CC(N)=O)C(=O)N[C@@H](CO)C(=O)N[C@@H](CC(C)C)C(=O)N[C@@H](CCC(=O)O)C(=O)N[C@@H](CCSC)C(=O)N[C@@H](CO)C(=O)O)[C@@H](C)CC)C(C)C)NC(=O)[C@@H]2CCCN2C(=O)[C@H](CSC2CC(=O)N(CCCCCC(=O)NNC(=O)CCCC[C@@H]3SC[C@@H]4NC(=O)N[C@@H]43)C2=O)NC(=O)[C@H](CCCCNC(=O)CCCC(C)=NOCC(=O)NCC(=O)N[C@@H](CCC(=O)O)C(=O)N[C@@H](CCCCN)C(=O)N[C@@H](CCCCN)C(=O)N[C@@H](Cc2c[nH]c3ccccc23)C(=O)N[C@H](C(=O)N[C@@H](CCCNC(=N)N)C(=O)N[C@@H](CCC(=O)O)C(=O)N[C@@H](Cc2ccc(O)cc2)C(=O)N[C@H](C(=O)N[C@@H](CC(N)=O)C(=O)N[C@@H](CO)C(=O)N[C@@H](CC(C)C)C(=O)N[C@@H](CCC(=O)O)C(=O)N[C@@H](CCSC)C(=O)N[C@@H](CO)C(=O)O)[C@@H](C)CC)C(C)C)NC(=O)[C@H](CCCCN)NC(=O)[C@H](CCCCNC(=O)CCCC(C)=NOCC(=O)NCC(=O)N[C@@H](CCC(=O)O)C(=O)N[C@@H](CCCCN)C(=O)N[C@@H](CCCCN)C(=O)N[C@@H](Cc2c[nH]c3ccccc23)C(=O)N[C@H](C(=O)N[C@@H](CCCNC(=N)N)C(=O)N[C@@H](CCC(=O)O)C(=O)N[C@@H](Cc2ccc(O)cc2)C(=O)N[C@H](C(=O)N[C@@H](CC(N)=O)C(=O)N[C@@H](CO)C(=O)N[C@@H](CC(C)C)C(=O)N[C@@H](CCC(=O)O)C(=O)N[C@@H](CCSC)C(=O)N[C@@H](CO)C(=O)O)[C@@H](C)CC)C(C)C)NC(=O)[C@@H]2CCCN2C(=O)CNC1=O)C(C)C)C(=O)N[C@@H](CC(N)=O)C(=O)N[C@@H](CO)C(=O)N[C@@H](CC(C)C)C(=O)N[C@@H](CCC(=O)O)C(=O)N[C@@H](CCSC)C(=O)N[C@@H](CO)C(=O)O (some centres unmarked) [i[VREY]4-biot]
Cmax [2]: 1970 ng/mL
binding to the surface of unactivated mouse platelets (mouse platelets [3]; resting conditions, flow cytometry): No binding was observed
binding to the surface of mouse platelets, wild type vs CXCR4 knockout (mouse platelets [3]; resting or 10 µg/mL collagen, streptavidin-FITC flow cytometry, n = 3-5): required platelet activation and CXCR4

CC[C@H](C)[C@H](NC(=O)[C@H](Cc1ccc(O)cc1)NC(=O)[C@H](CCC(=O)O)NC(=O)[C@H](CCCNC(=N)N)NC(=O)[C@@H](NC(=O)[C@H](Cc1c[nH]c2ccccc12)NC(=O)[C@H](CCCCN)NC(=O)[C@H](CCCCN)NC(=O)[C@H](CCC(=O)O)NC(=O)CNC(=O)CON=C(C)CCCC(=O)NCCCC[C@@H]1NC(=O)[C@H](CCC(=O)O)NC(=O)[C@H](CCCCNC(=O)CCCC(C)=NOCC(=O)NCC(=O)N[C@@H](CCC(=O)O)C(=O)N[C@@H](CCCCN)C(=O)N[C@@H](CCCCN)C(=O)N[C@@H](Cc2c[nH]c3ccccc23)C(=O)N[C@H](C(=O)N[C@@H](CCCNC(=N)N)C(=O)N[C@@H](CCC(=O)O)C(=O)N[C@@H](Cc2ccc(O)cc2)C(=O)N[C@H](C(=O)N[C@@H](CC(N)=O)C(=O)N[C@@H](CO)C(=O)N[C@@H](CC(C)C)C(=O)N[C@@H](CCC(=O)O)C(=O)N[C@@H](CCSC)C(=O)N[C@@H](CO)C(=O)O)[C@@H](C)CC)C(C)C)NC(=O)[C@@H]2CCCN2C(=O)[C@H](CSCC(N)=O)NC(=O)[C@H](CCCCNC(=O)CCCC(C)=NOCC(=O)NCC(=O)N[C@@H](CCC(=O)O)C(=O)N[C@@H](CCCCN)C(=O)N[C@@H](CCCCN)C(=O)N[C@@H](Cc2c[nH]c3ccccc23)C(=O)N[C@H](C(=O)N[C@@H](CCCNC(=N)N)C(=O)N[C@@H](CCC(=O)O)C(=O)N[C@@H](Cc2ccc(O)cc2)C(=O)N[C@H](C(=O)N[C@@H](CC(N)=O)C(=O)N[C@@H](CO)C(=O)N[C@@H](CC(C)C)C(=O)N[C@@H](CCC(=O)O)C(=O)N[C@@H](CCSC)C(=O)N[C@@H](CO)C(=O)O)[C@@H](C)CC)C(C)C)NC(=O)[C@H](CCCCN)NC(=O)[C@H](CCCCNC(=O)CCCC(C)=NOCC(=O)NCC(=O)N[C@@H](CCC(=O)O)C(=O)N[C@@H](CCCCN)C(=O)N[C@@H](CCCCN)C(=O)N[C@@H](Cc2c[nH]c3ccccc23)C(=O)N[C@H](C(=O)N[C@@H](CCCNC(=N)N)C(=O)N[C@@H](CCC(=O)O)C(=O)N[C@@H](Cc2ccc(O)cc2)C(=O)N[C@H](C(=O)N[C@@H](CC(N)=O)C(=O)N[C@@H](CO)C(=O)N[C@@H](CC(C)C)C(=O)N[C@@H](CCC(=O)O)C(=O)N[C@@H](CCSC)C(=O)N[C@@H](CO)C(=O)O)[C@@H](C)CC)C(C)C)NC(=O)[C@@H]2CCCN2C(=O)CNC1=O)C(C)C)C(=O)N[C@@H](CC(N)=O)C(=O)N[C@@H](CO)C(=O)N[C@@H](CC(C)C)C(=O)N[C@@H](CCC(=O)O)C(=O)N[C@@H](CCSC)C(=O)N[C@@H](CO)C(=O)O [i[VREY]4]
affinity of interaction with CXCL12 by HSQC NMR titration (15N-labeled CXCL12): in the micromolar range
effect on platelet aggregation induced by human plaque homogenate (human platelets [1]): inhibited
effect on collagen-induced platelet aggregation in blood from Cxcl12 wt/wt mice (mouse platelets [4]): diminished
effect on internalization of CXCR4 after CXCL12 exposure (CXCR4): could not be reversed
effect on binding of anti-CXCL12 antibody clone #79018 to platelets ([5]; n = 8): diminished
effect on binding of anti-CXCL12 antibody K15C to platelets ([5]; n = 10): did not result in reduced binding of K15C
change of i[VREY]4 binding to human platelets on activation with collagen (human platelets [6]): increased

C=CC(=O)N(C)CCOc1c(N)ncnc1-c1cc(F)cc(NC(=O)c2ccc(C3CC3)cc2F)c1C [remibrutinib]
effect on P-selectin expression and integrin αIIbβ3 activation by CRP-XL combined with CXCL12 (human platelets [7]): reversed

CCL5: recombinant human chemokine CCL5
Kd (CXCL12): 578 ± 61 nM

CXCL12: recombinant human chemokine CXCL12, platelet agonist
CXCL12 concentration that induced platelet aggregation (human platelets [1]; recombinant CXCL12 alone, n = 5-10): ≥ 100 ng/mL
